Data as given in ChEMBL document CHEMBL4007421, “Discovery and Preclinical Characterization of 3-((4-(4-Chlorophenyl)-7-fluoroquinoline-3-yl)sulfonyl)benzonitrile, a Novel Non-acetylenic Metabotropic Glutamate Receptor 5 (mGluR5) Negative Allosteric Modulator for Psychiatric Indications” (J Med Chem, 2017).
In brackets after ≈: the same amount, converted by molar mass. Activity calls are given as the source filed them. No cut-off for these calls is given here.

Assays:
[1] = Cmax in fasted female beagle dog at 1 mg/kg, po; format: ADME, organism-based, Canis lupus familiaris; parameters: dose 1 mg/kg, route oral; conditions: in vivo
[2] = molecular target: T1, Metabotropic glutamate receptor 5 (Homo sapiens, UniProt P41594); experiment: Displacement of [3H]M-MPEP from recombinant human mGluR5a expressed in human A18 cell membrane homogenate
T1 sequence (P41594 whole entry): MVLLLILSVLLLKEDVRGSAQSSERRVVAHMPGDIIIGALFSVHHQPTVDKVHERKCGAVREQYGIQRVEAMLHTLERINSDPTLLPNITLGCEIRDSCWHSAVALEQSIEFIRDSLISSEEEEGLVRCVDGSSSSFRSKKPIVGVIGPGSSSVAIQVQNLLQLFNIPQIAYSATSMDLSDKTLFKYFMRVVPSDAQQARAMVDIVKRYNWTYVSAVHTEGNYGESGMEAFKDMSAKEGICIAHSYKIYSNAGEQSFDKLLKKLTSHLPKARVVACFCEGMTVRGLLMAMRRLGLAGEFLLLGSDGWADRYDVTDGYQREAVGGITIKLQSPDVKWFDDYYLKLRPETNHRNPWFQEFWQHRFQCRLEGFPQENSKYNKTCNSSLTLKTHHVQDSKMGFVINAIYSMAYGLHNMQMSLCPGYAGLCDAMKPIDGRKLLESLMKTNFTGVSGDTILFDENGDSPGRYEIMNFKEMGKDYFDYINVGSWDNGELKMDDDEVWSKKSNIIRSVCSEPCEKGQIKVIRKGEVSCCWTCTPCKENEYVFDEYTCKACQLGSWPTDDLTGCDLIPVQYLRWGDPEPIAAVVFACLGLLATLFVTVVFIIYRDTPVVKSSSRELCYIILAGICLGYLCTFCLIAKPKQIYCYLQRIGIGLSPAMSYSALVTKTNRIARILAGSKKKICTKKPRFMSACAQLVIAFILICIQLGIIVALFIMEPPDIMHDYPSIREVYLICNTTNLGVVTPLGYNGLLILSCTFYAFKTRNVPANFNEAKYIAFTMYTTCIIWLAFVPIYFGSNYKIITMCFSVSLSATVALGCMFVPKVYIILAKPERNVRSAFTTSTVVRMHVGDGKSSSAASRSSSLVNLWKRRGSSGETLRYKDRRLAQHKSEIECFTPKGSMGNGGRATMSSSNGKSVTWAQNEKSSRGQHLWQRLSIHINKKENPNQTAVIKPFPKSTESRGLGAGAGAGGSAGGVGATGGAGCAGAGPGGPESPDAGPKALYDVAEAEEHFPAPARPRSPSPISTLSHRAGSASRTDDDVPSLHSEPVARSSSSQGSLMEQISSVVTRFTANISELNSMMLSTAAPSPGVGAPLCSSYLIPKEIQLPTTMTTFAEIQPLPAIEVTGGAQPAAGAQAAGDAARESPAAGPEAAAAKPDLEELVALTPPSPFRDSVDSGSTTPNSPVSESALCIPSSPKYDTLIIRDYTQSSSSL

[3] = molecular target: Cytochrome P450 2C9 (Homo sapiens, UniProt P11712); experiment: Inhibition of CYP2C9 in human liver microsomes; format: ADME
Chain of Cytochrome P450 2C9 (P11712 whole entry): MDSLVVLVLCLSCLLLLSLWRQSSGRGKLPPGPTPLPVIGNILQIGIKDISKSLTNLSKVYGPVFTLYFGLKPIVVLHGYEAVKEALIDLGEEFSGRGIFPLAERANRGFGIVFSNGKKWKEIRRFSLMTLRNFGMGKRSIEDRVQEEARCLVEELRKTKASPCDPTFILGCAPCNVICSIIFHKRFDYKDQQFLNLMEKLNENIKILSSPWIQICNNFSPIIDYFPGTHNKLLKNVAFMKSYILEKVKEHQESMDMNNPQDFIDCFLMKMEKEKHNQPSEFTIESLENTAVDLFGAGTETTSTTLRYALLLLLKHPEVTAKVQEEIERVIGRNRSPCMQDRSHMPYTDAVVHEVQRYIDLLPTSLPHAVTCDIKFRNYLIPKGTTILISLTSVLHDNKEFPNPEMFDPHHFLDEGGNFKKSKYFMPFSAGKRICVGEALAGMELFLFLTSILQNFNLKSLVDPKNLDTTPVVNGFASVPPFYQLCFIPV

[4] = molecular target: T2, Metabotropic glutamate receptor 5 (Rattus norvegicus, UniProt P31424); experiment: Displacement of [3H]M-MPEP from mGluR5 in Sprague-Dawley rat cerebrocortical membranes after 60 mins
T2 sequence (P31424 whole entry): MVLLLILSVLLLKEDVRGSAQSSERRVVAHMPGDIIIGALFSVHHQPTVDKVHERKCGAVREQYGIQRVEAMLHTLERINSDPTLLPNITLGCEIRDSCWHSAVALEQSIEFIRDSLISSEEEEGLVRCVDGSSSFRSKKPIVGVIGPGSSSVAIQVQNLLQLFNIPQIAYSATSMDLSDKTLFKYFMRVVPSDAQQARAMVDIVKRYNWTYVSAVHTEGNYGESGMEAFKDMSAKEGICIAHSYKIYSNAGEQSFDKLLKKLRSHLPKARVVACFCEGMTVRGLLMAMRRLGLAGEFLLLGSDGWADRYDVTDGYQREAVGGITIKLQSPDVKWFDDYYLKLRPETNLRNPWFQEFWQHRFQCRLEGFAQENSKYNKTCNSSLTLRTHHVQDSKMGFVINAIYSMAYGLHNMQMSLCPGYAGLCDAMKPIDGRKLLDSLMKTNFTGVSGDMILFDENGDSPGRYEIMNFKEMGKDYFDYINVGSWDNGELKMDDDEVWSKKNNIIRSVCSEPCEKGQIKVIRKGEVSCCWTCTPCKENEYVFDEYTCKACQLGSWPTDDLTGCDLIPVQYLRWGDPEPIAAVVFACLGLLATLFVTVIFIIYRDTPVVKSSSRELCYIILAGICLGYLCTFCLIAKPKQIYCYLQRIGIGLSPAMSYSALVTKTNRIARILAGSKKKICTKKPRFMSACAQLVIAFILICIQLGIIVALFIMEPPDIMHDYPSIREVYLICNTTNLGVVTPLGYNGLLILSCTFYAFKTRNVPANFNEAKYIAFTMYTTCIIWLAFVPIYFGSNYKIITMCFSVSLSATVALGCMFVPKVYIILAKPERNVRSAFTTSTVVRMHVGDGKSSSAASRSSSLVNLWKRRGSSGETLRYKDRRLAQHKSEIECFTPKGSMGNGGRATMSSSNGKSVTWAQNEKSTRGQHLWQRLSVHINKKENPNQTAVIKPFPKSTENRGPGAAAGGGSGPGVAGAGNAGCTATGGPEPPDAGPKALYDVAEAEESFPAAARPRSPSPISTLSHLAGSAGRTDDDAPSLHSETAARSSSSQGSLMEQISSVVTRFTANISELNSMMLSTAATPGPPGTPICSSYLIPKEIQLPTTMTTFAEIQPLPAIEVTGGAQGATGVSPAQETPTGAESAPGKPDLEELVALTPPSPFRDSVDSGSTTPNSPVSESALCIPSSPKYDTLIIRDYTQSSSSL

[5] = system: Rattus norvegicus; experiment: Anxiolytic activity in Wistar rat assessed as increase in water drinking time during punished period at 10 mg/kg, po qd for 19 days by Vogel punished drinking conflict test; format: functional, organism-based
Summary of the method: (§1)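 Vogel punished-drinking test in rats after 24 h water deprivation, with 60 s unpunished drinking; oral 10 mg/kg given once daily for 19 days, vehicle group dosed only on Day 19 as first-dose control; plasma sampled right after test; n=10 per group; ANOVA with Duncan post-hoc.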

[6] = Cmax in male beagle dog at 0.5 mg/kg, iv administered as infusion; format: ADME, organism-based, Canis lupus familiaris; parameters: dose 0.5 mg/kg, route intravenous; conditions: in vivo
[7] = Cmax in fasted male beagle dog at 1 mg/kg, po; format: ADME, organism-based, Canis lupus familiaris; parameters: dose 1 mg/kg, route oral; conditions: in vivo
[8] = Terminal elimination half life in male beagle dog at 0.5 mg/kg, iv administered as infusion; format: ADME, organism-based, Canis lupus familiaris; conditions: in vivo, read-out: beta t1/2 (converted)
Summary of the method: (§2)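 Single-dose PK: i.v. and oral dosing in Crl:CD(SD) rats and beagle dogs, plus a pilot oral nasogastric study in Cynomolgus monkeys using a Type IV lipid formulation. Rat i.v. vehicle was 80% cosolvent. Monkeys were fasted from 2 h before until 2 h after dosing, n=3 per sex. Rats also received [14C]-labelled compound orally at 50 mg/kg, with total radioactivity followed. Parameters are means; monkey values are medians.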

[9] = molecular target: T1, Metabotropic glutamate receptor 5; experiment: Displacement of [3H]M-MPEP from mGluR5 in female human post mortem parietal cortical tissue after 30 mins by scintillation counting method
[10] = Plasma protein binding in human; format: ADME, cell-free; conditions: read-out: PPB (converted)
[11] = AUC in male beagle dog at 0.5 mg/kg, iv administered as infusion; format: ADME, organism-based, Canis lupus familiaris; conditions: in vivo
[12] = AUC(0 to 8 hrs) in fasted female cynomolgus monkey at 9 mg/kg, po administered as single dose; format: ADME, organism-based, Macaca fascicularis; parameters: time < 6 hr, dose 9 mg/kg, route oral; conditions: in vivo
[13] = Tmax in fasted male cynomolgus monkey at 9 mg/kg, po administered as single dose; format: ADME, organism-based, Macaca fascicularis; conditions: in vivo; summary of the method: as §2
[14] = molecular target: T3, Cytochrome P450 1A2 (Homo sapiens, UniProt P05177); experiment: Inhibition of CYP1A2 in human liver microsomes; format: ADME
T3 sequence (P05177 whole entry): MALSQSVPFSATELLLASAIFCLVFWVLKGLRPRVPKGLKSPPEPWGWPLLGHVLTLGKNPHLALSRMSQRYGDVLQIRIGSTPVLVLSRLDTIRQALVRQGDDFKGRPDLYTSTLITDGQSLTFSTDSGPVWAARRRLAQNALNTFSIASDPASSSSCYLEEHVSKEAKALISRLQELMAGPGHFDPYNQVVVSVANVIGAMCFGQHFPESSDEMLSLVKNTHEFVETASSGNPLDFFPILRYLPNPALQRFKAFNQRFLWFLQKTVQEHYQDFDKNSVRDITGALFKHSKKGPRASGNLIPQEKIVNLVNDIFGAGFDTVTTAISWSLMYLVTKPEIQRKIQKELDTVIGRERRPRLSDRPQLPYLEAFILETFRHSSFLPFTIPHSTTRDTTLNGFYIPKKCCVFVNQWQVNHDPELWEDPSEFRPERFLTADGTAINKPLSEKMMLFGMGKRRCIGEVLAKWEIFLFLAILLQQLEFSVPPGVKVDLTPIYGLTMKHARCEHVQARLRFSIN

[15] = Cmax in fasted female cynomolgus monkey at 9 mg/kg, po administered as single dose; format: ADME, organism-based, Macaca fascicularis; parameters: dose 9 mg/kg, route oral; conditions: in vivo
[16] = Terminal elimination half life in female Crl:CD(SD) rat at 0.5 mg/kg, iv; format: ADME, organism-based; conditions: in vivo, read-out: beta t1/2 (converted); summary of the method: as §2
[17] = Cmax in male Crl:CD(SD) rat at 4.5 mg/kg, po; format: ADME, organism-based; parameters: dose 4.5 mg/kg, route oral; conditions: in vivo
[18] = Tmax in fasted female cynomolgus monkey at 9 mg/kg, po administered as single dose; format: ADME, organism-based, Macaca fascicularis; conditions: in vivo; summary of the method: as §2
[19] = Tmax in male beagle dog at 0.5 mg/kg, iv administered as infusion; format: ADME, organism-based, Canis lupus familiaris; conditions: in vivo; summary of the method: as §2
[20] = molecular target: Cytochrome P450 2D6 (Homo sapiens, UniProt P10635); experiment: Inhibition of CYP2D6 in human liver microsomes; format: ADME
Chain of Cytochrome P450 2D6 (P10635 whole entry): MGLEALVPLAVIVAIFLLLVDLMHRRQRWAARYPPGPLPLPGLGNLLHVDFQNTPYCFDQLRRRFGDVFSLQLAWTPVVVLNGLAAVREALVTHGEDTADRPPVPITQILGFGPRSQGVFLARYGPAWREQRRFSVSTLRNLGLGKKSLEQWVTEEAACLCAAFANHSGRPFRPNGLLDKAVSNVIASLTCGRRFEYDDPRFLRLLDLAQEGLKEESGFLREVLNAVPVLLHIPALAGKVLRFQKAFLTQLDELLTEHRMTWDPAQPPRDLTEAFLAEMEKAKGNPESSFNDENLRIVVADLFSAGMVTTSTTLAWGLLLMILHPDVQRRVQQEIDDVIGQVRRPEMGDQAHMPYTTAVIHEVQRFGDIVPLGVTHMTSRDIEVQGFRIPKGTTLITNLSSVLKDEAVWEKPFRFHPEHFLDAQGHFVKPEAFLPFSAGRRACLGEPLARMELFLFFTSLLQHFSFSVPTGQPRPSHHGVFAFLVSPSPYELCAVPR

[21] = AUC in male Crl:CD(SD) rat at 4.5 mg/kg, po; format: ADME, organism-based; conditions: in vivo
[22] = system: Rattus norvegicus; experiment: Therapeutic index, ratio of MED for effect on spatial learning performance in po dosed Wistar rat by Morris water maze test to MED for anxiolytic activity in Wistar rat by Vogel punished drinking conflict test
Summary of the method: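 Index is the Morris water maze minimum effective dose (oral, given 1 h before the first daily trial, 4 days of 3 trials) divided by the Vogel punished drinking minimum effective dose.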

[23] = molecular target: T2, Metabotropic glutamate receptor 5; experiment: Negative allosteric modulation of mGluR5 in E17 Sprague-Dawley rat primary neuronal cultures assessed as reduction of DHPG-induced cytosolic Ca2+ influx after 10 to 20 mins by fluo-4/AM-dye based fluorometric analysis; format: functional
[24] = Tmax in fasted male beagle dog at 1 mg/kg, po; format: ADME, organism-based, Canis lupus familiaris; conditions: in vivo; summary of the method: as §2
[25] = Volume of distribution in female beagle dog at 0.5 mg/kg, iv administered as infusion; format: ADME, organism-based, Canis lupus familiaris; conditions: in vivo; summary of the method: as §2
[26] = Aqueous solubility of the compound at pH 7.4; format: physicochemical
[27] = Terminal elimination half life in male Crl:CD(SD) rat at 0.5 mg/kg, iv; format: ADME, organism-based; conditions: in vivo, read-out: beta t1/2 (converted); summary of the method: as §2
[28] = system: Liver; experiment: Intrinsic clearance in human liver microsomes at 2.5 uM assessed per gram of liver; format: ADME, microsome
[29] = Tmax in fasted female beagle dog at 1 mg/kg, po; format: ADME, organism-based, Canis lupus familiaris; conditions: in vivo; summary of the method: as §2
[30] = Plasma concentration in Wistar rat at 10 mg/kg, po qd for 19 days during Vogel punished drinking conflict test; format: ADME, organism-based; summary of the method: as §1
[31] = Plasma protein binding in dog; format: ADME, cell-free, Canis lupus familiaris; conditions: read-out: PPB (converted)
[32] = Cmax in fasted male cynomolgus monkey at 9 mg/kg, po administered as single dose; format: ADME, organism-based, Macaca fascicularis; parameters: dose 9 mg/kg, route oral; conditions: in vivo
[33] = Terminal elimination half life in female Crl:CD(SD) rat at 4.5 mg/kg, po; format: ADME, organism-based; conditions: in vivo, read-out: beta t1/2 (converted); summary of the method: as §2
[34] = AUC in female Crl:CD(SD) rat at 0.5 mg/kg, iv; format: ADME, organism-based; conditions: in vivo
[35] = system: Rattus norvegicus; experiment: Terminal elimination half life in female Crl:CD(SD) rat at 50 mg/kg, po using [14C]labeled compound; format: ADME, organism-based; conditions: in vivo; summary of the method: as §2
[36] = Tmax in male Crl:CD(SD) rat at 4.5 mg/kg, po; format: ADME, organism-based; conditions: in vivo; summary of the method: as §2
[37] = system: Rattus norvegicus; experiment: Anxiolytic activity in po dosed Wistar rat assessed as increase in water drinking time during punished period administered as suspension by Vogel punished drinking conflict test; format: functional; conditions: read-out: MED
Summary of the method: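 Vogel punished-drinking test in rats, single i.p. or p.o. dose as suspension in 5% Tween 80; plasma sampled ~45 min after i.p. or ~75 min after p.o. dosing.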

Which Cmax [1] does the source give for `N#Cc1cccc(S(=O)(=O)c2cnc3cc(F)ccc3c2-c2ccc(Cl)cc2)c1` here?
The Cmax was 551 nM.

What about the Ki [2] of the same compound?
Its Ki is 4.9 nM.

And the IC50 [3]?
Its IC50 is over 10000 nM.

What about the Ki [4] of the same compound?
The Ki was 55.3 nM.

And the Activity [5]?
The Activity was “Active”.

And the Cmax [6]?
The Cmax was 1540 nM.

And the Cmax [7]?
The Cmax was 492 nM.

And the half-life [8]?
The half-life was 12.2 h.

What about the Ki [9] of the same compound?
The Ki was 12.1 nM.

And the fraction unbound [10]?
The fraction unbound was 0.0039.

What about the AUC [11] of the same compound?
Its AUC is 3.07 µM·h.

What about the AUC(0-t) at 6 h [12] of the same compound?
Its AUC(0-t) at 6 h is 0.087 µM·h.

What about the Tmax [13] of the same compound?
Its Tmax is 1.7 h.

And the IC50 [14]?
The IC50 was over 10000 nM.

What about the Cmax [15] of the same compound?
Its Cmax is 33 nM.

What about the half-life [16] of the same compound?
Its half-life is 7.79 h.

What about the Cmax [17] of the same compound?
Its Cmax is 369 nM.

And the Tmax [18]?
The Tmax was 1.3 h.

And the Tmax [19]?
Its Tmax is 0.5 h.

And the IC50 [20]?
The IC50 was over 10000 nM.

What about the AUC [21] of the same compound?
The AUC was 2.19 µM·h.

And the TI [22]?
The TI was over 30.

And the IC50 [23]?
The IC50 was 19 nM.

And the Tmax [24]?
The Tmax was 0.75 h.

What about the Vd [25] of the same compound?
Its Vd is 9.2 L/kg.

What about the solubility [26] of the same compound?
Its solubility is 10 µg/mL (≈ 23.6 µM).

What about the half-life [27] of the same compound?
Its half-life is 5.13 h.

What about the CLint [28] of the same compound?
The CLint was 0.31 mL/min/g.

What about the Tmax [29] of the same compound?
Its Tmax is 0.83 h.

What about the concentration at 456 h [30] of the same compound?
The concentration at 456 h was 513 nM.

What about the fraction unbound [31] of the same compound?
The fraction unbound was 0.0025.

And the Cmax [32]?
Its Cmax is 57 nM.

And the half-life [33]?
The half-life was 6.3 h.

What about the AUC [34] of the same compound?
Its AUC is 1.38 µM·h.

And the “beta t1/2” value [35]?
The value was 8 h.

What about the Tmax [36] of the same compound?
The Tmax was 0.75 h.

And the minimal effective dose [37]?
The minimal effective dose was 0.5 mg/kg.
